DSG3 Ab inh – inhibitors of pemphigus antibody binding to DSG3, primary screen, biochemical, bead-based, flow cytometry, scFv-GFP. binding (percent of control), % at 10 µM. AID 588358, 2011. DSG3-coupled beads, scFv-anti-DSG3-GFP binding; hits give low values. Desmoglein-3 (Homo sapiens), P32926. 310,000 tested, 0.48% active;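 active = binding more than 3 SD below its plate's average and above zero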;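 note: hits lower antibody fragment binding to DSG3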
GPR7 antag – GPR7 receptor antagonists, primary screen, cell-based, fluorescence, single concentration; GPR7-expressing cells, fluorescence antagonist assay; inhibition, % at 4.4 µM; 290,000 tested, 1.1% active; AID 1861, 2009; in the data active = inhibition above about 16%, passing the limit was not always enough;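 note: cells stimulated with the agonist NPW; 0% = agonist with vehicle and 100% = vehicle without agonist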
CHT inh – inhibitors of human choline transporter CHT | High affinity choline transporter 1 (Homo sapiens), Q9GZV3 | B-score at 10 µM | 310,000 tested, 0.86% active | CHT-expressing cells, membrane potential dye, choline response; hits give low values;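 active = B-score over 3 SD under the library average, and starting fluorescence ratio not unusually high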;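 note: choline stimulus applied at its EC90 after an EC20 pre-addition; B-score computed on integrated fluorescence ratio after choline addition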
p-CIP stab down – p/CIP-EGFP fusion destabilizers, primary screen, fluorescence, F442A cells; AID 1984, 2009; decrease of EGFP signal, % at 10 µM; 16 h; 290,000 tested, 0.01% active;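 active = EGFP signal decrease of at least 30% at 10 µM or well 3 SD below plate mean, unless failing retest; inactive = the rest, including hits failing retest or dose response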
Target sequence (Q05BA5 1-1403): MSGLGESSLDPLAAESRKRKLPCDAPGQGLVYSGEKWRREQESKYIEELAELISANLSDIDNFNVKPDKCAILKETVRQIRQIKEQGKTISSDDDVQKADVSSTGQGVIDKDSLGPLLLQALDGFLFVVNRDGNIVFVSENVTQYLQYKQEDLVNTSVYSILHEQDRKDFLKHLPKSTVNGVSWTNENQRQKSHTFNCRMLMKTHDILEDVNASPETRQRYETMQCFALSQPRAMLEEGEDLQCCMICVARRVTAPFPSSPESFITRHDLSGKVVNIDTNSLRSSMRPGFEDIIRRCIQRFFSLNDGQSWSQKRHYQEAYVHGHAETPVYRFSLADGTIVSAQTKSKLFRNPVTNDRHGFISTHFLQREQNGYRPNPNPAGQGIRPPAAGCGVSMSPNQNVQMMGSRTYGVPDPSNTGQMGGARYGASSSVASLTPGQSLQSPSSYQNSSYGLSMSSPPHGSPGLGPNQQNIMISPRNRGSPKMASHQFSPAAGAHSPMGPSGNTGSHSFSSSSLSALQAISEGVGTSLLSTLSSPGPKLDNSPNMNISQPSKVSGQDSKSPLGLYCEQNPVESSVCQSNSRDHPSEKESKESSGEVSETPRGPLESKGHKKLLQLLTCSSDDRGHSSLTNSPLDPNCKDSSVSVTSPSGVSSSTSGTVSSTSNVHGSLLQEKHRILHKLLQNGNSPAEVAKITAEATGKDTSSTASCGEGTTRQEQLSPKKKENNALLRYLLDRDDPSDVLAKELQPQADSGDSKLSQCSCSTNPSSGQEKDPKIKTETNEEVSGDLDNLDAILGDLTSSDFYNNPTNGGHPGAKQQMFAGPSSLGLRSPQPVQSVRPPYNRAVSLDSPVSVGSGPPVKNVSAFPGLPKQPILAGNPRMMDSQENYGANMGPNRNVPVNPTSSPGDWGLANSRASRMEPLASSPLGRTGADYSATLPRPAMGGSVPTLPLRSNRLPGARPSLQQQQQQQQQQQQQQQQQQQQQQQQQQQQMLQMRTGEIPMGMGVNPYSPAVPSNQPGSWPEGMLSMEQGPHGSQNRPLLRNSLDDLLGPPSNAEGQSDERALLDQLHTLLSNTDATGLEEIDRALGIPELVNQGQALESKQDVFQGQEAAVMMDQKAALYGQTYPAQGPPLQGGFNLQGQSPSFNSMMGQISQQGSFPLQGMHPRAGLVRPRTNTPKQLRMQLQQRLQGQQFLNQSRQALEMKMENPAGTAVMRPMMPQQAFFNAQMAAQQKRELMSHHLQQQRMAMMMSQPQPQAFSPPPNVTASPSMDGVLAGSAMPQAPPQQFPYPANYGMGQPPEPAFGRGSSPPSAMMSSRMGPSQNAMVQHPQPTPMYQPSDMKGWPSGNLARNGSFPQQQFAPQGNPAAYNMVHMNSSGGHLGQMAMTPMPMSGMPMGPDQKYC
CHT PAM – CHT positive allosteric modulators, primary screen, cell-based, membrane potential dye, choline EC20; High affinity choline transporter 1 (Homo sapiens), Q9GZV3; CHT-expressing cells; hits give high values; LV-AA mutant CHT in HEK293 cells; B-score at 10 µM; 310,000 tested, 0.49% active; AID 488977, 2010;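 active = initial fluorescence not abnormally high and integrated response B-score, plate-corrected, over 3 SD above library mean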
T cell HTS – modulators of CD8 T cell-vesicle binding, primary screen, mouse 2C CD8+ T cells, flow cytometry; 2C CD8+ T cell-vesicle binding; hits give low values; 330,000 tested, 0.068% active; response (vesicle binding), % at 7 µM;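 active = response, share of CD8 T cells binding vesicles, and their 90th percentile fluorescence all below set limits, cut at about 80% in these data, passing the limit was not always enough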;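 note: values below 100% mean blocked vesicle binding to the CD8+ T cells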
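System: murine 2C transgenic CD8+ T lymphocytes; also added: QL9-loaded Drosophila micro-vesicles; times: binding 1.5 h at 37 °C; measured by: flow cytometry, PE anti-B7-1 (FL2) versus Alexa647 anti-CD8 (FL8), PFA-fixed; control set: Peptide-free naked vesicles (low) and QL9 vesicles with 0.7% DMSO vehicle (high)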
CHT inh conf – CHT inhibitors, confirmation, cell-based, membrane potential dye, duplicate. CHT-expressing cells, choline membrane potential dye; LV-to-AA substituted CHT, HEK293 cells. 2,400 tested, 70% active. AID 493221, 2011. shares compounds with CHT inh. CHT activity remaining % of control (hits give low values), % at 10 µM;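 active = choline transporter activity left, mean of duplicates at 10 µM, below buffer-only control mean minus 3 SD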;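 note: depolarization triggered by choline at its EC90 following an EC20 pre-addition; 0% = hemicholinium-3 full block and 100% = buffer-only control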
HEK293 MPD ctr – membrane potential effects in parental HEK293, counter-screen for CHT inhibitor project, cell-based, membrane potential dye; shares compounds with CHT inh; 2,400 tested, 4% active; choline response; active = decrease or increase beyond buffer ±3SD; AID 493222, 2011; membrane potential ratio readout (active if shifted either direction beyond buffer ±3SD; no single direction) at 10 µM;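 note: parental cells lack the transporter so any hit is non-specific; ratio is peak minus trough fluorescence over baseline after EC90 choline challenge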
An asterisk follows results filed as active; i = inactive; nt = not tested or not shown. Compounds with a hit are over-represented: about 2.3% of the library has one in this group of screens.

SMILES	DSG3 Ab inh	GPR7 antag	CHT inh	p-CIP stab down	CHT PAM	T cell HTS	CHT inh conf	HEK293 MPD ctr
COC(=O)c1ccc(Nc2cc(C)nc3ccc(C)cc23)cc1	110	-5	i	-17	i	213	nt	nt
CC(OC(=O)c1cc2sccc2n1C)C(=O)NC(C)(C)C (centres undefined)	102	-6	-9.2*	-13	i	195	59%*	i
COc1ccc(OC)c(N(CCN2C(=O)c3ccccc3C2=O)C(=O)CCl)c1	103	nt	nt	nt	nt	nt	nt	nt
O=C(/C=C/c1ccccc1Cl)OCC(=O)N1CCc2ccccc21	97	nt	nt	nt	nt	nt	nt	nt
Cc1ccc(-n2cc(CN3CCN(Cc4nccn4C)CC3)c(-c3cccc(C)c3)n2)cc1	nt	3	-5.6*	11	i	251	27%*	i
Cc1sc2ncnc(NCc3ccco3)c2c1C	109	-13	-5.4*	-12	i	199	65%*	i
O=c1cc(CSc2nc3cc(Cl)ccc3o2)nc2sccn12	nt	-1	-5.4*	-4	i	226	51%*	i
Cc1ccc(S(=O)(=O)N2CCC(C(=O)C3C(=O)CC(C)(C)CC3=O)CC2)cc1	107	1	-6.4*	-3	i	202	i	i
CCOC(=O)Nc1cccnc1Sc1ccc(Cl)cc1	107	nt	i	nt	i	382	nt	nt
O=c1[nH]c(=O)c2nc(-c3ccc(Cl)cc3)cnc2[nH]1	99	-12	i	5	i	267	nt	nt
O=C(CC(=O)c1ccccc1)CC(O)(C=Cc1ccccc1)c1ccccc1 (centres undefined)	99	nt	nt	nt	nt	nt	nt	nt
O=c1[nH]c(=O)c2[nH]c(=S)[nH]c2[nH]1	67	nt	nt	nt	nt	nt	nt	nt
CC1CCC(=O)N(CCOc2ccccc2)CC1 (centres undefined)	98	3	i	-6	i	749	nt	nt
CC(C)(C)NC(=O)C(c1ccc(O)cc1)N(Cc1ccc2c(c1)OCO2)C(=O)CCl (centres undefined)	97	nt	nt	nt	nt	nt	nt	nt
O=C(C1Cc2ccccc2CN1S(=O)(=O)c1ccc(F)cc1)N1CCCCC1 (centres undefined)	116	-10	-6.3*	-1	i	703	3.1%*	i
CN1CCC(Oc2ccc(Sc3ccccc3)cc2)CC1	118	17	i	-8	i	342	nt	nt
COc1cccc(CNc2ccc(N3CCCCC3)cc2)c1OC	nt	-12	-15*	-8	i	154	12%*	i
CC1CCCCN1CCNC(=O)CN1C(=O)CSc2ccc(S(=O)(=O)N3CCCCC3)cc21 (centres undefined)	104	-9	-6.7*	-5	i	198	45%*	i
O=C1C[C@@H]2c3c(cccc3CN1Cc1ccccc1F)C[C@@H](O)[C@H]2O	95	nt	nt	nt	nt	nt	nt	nt
CC(NC(=O)c1cc(=O)[nH]c2ccccc12)c1ccccc1 (centres undefined)	98	-9	i	-6	i	351	nt	nt
CC1=NN(C(=O)CSCc2ccccc2)C(O)(c2ccc(F)cc2)C1 (centres undefined)	99	-13	i	-2	i	70	nt	nt
CCCNS(=O)(=O)c1ccc(OCC(=O)OC)cc1	98	-11	i	-7	i	178	nt	nt
COc1cc2c(cc1OC)C(=O)CCC2	95	nt	nt	nt	nt	nt	nt	nt
O=C(c1ccc(CN2CCc3ccccc3C2)cc1)N1CCCCC1	113	-3	i	-1	i	376	nt	nt
CC(C)OC(=O)c1c(NC(=O)C2CC=CCC2C(=O)O)sc2c1CCCCC2 (centres undefined)	119	-9	-5.2*	-2	i	158	i	i
SMILES	DSG3 Ab inh	GPR7 antag	CHT inh	p-CIP stab down	CHT PAM	T cell HTS	CHT inh conf	HEK293 MPD ctr
O=C(Nc1ccccc1)c1cccc(S(=O)(=O)NC2CCCC2)c1	107	-15	-5.2*	-8	i	184	36%*	i
CCCn1nc([N+](=O)[O-])c(C(C#N)c2nc3ccccc3o2)c(Cl)c1=O (centres undefined)	131	1	-12*	6	i	222	16%*	i
CC(=O)SC(C[N+](=O)[O-])c1cn(C(C)=O)c2ccccc12 (centres undefined)	92	14	-5.5*	9	i	424	67%*	i
CCOC(=O)C1=C(C)NC(C)=C(C(=O)OCC)C1c1ccncc1	103	nt	nt	nt	nt	nt	nt	nt
O=C(NCC(c1ccco1)N1CCc2ccccc21)c1ccccc1F (centres undefined)	95	nt	i	nt	i	672	nt	nt
CCOC(=O)c1sc(=S)n(-c2ccccc2)c1N(C(C)=O)C(C)=O	106	-7	-6.2*	2	i	195	65%*	i
COc1ccc(-c2csc(Cc3nnc4n3CCCCC4)n2)cc1	100	-5	-5*	-2	i	145	42%*	i
Nc1nc(N2CCN(C(c3ccccc3)c3ccccc3)CC2)n[nH]1	99	-24	i	-1	i	486	nt	nt
CCCCCCOC(=O)CCc1c(C)nc(N)[nH]c1=O	nt	-4	i	-4	i	184	nt	nt
COc1cccc(CN(C)C[C@@H]2OCc3cnnn3CCCC(=O)N([C@@H](C)CO)C[C@H]2C)c1	110	nt	nt	nt	nt	nt	nt	nt
Cc1ccc(C(=O)N/C(=C\c2cccs2)C(=O)NC2CCCCC2)cc1	99	3	-5.1*	2	i	780	22%*	i
CN1CCN(Cc2ccc(Sc3ccc(Cl)cc3)c([N+](=O)[O-])c2)CC1	98	15	-5.1*	6	i	i	61%*	i
CC(C)(C)OC(=O)NNC(=O)c1cccs1	99	-4	i	1	i	500	nt	nt
Cn1c(/C=C/N(Cc2ccccc2)c2ccccc2)c([N+](=O)[O-])c(=O)n(C)c1=O	102	-8	-8.4*	0	i	119	49%*	i
CN(C)c1ccc(C2/C(=C(/O)c3ccccc3)C(=O)C(=O)N2CCCC(=O)O)cc1 (centres undefined)	94	-8	-6.6*	-6	i	206	i	i
